Active and inactive are the calls of the source. No cut-off for these calls is given here.
Columns and labels:
[1] = Cytotoxicity against human HeLa cells assessed as decrease in cell viability after 72 hrs by MTT assay; assay type: cell-based
Method in brief: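 HeLa monolayers exposed to a range of compound concentrations at 37 °C, 5% CO2. Morphology (rounding, shrinking, detachment) checked by light microscopy at 24, 48 and 72 h. Viability measured by MTT colorimetry. CC50 is the concentration that lowered control absorbance by 50%.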

[2] = test system: rhinovirus B14; test: Antiviral activity against Human rhinovirus serotype 14 infected in human HeLa cells assessed as reduction in virus-induced cytopathic effect after 24 to 36 hrs by MTT assay; assay type: functional, organism-based; settings: Rhinovirus B
Method in brief: (§1)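 HeLa (Ohio) monolayers in DMEM with 1% nonessential amino acids and 10% fetal calf serum, infected at MOI 1, then given serial compound dilutions. Incubation 24−36 h at 33 °C, 3% CO2, until control CPE was almost total. Multicycle CPE reduction read by MTT. EC50 (50% CPE inhibition) taken from dose−response curves by linear regression. Pleconaril served as reference.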

[3] = test system: rhinovirus A39; test: Antiviral activity against Human rhinovirus serotype 39 infected in human HeLa cells assessed as reduction in virus-induced cytopathic effect after 24 to 36 hrs by MTT assay; assay type: functional, organism-based; settings: Rhinovirus A; method in brief: as §1
[4] = target: T1, VP1 capsid protein (Human rhinovirus sp.) (UniProt Q7T664); test: Inhibition of Human rhinovirus serotype 39 capsid infected in human HeLa cells assessed as reduction in virus-induced cytopathic effect at 5 ug/ml treated 3 hrs post viral infection measured after 24 to 36 hrs relative to control; assay type: cell-based; settings: rhinovirus A39
T1 sequence (whole entry): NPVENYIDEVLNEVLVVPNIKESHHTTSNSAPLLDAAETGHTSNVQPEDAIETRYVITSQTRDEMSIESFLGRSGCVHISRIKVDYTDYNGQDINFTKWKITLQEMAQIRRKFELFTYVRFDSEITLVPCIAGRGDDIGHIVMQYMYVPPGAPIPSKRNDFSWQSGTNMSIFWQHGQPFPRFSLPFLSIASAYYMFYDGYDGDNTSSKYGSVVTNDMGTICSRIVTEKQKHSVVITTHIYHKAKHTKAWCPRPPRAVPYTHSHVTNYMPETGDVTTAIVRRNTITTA
Method in brief: (§2)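 HeLa (Ohio strain) monolayers in 24-well plates (DMEM, 10% fetal calf serum) infected with ATCC HRV39 (working stock prepared as cell lysate). Compound at 5 μg/mL added before (−1 h), at (0 h) or after infection. Cells incubated in CO2 atmosphere for 24–36 h, then washed twice with HBSS. Virus yield inhibition (%) determined by virus-cell-based CPE reduction assay in HeLa cells. Pirodavir (5 μg/mL) served as positive control.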

[5] = target: T1, VP1 capsid protein (Human rhinovirus sp.); test: Inhibition of Human rhinovirus serotype 39 capsid infected in human HeLa cells assessed as reduction in virus-induced cytopathic effect at 5 ug/ml treated 2 hrs post viral infection measured after 24 to 36 hrs relative to control; assay type: cell-based; settings: rhinovirus A39; method in brief: as §2
[6] = target: T1, VP1 capsid protein (Human rhinovirus sp.); test: Inhibition of Human rhinovirus serotype 39 capsid infected in human HeLa cells assessed as reduction in virus-induced cytopathic effect at 5 ug/ml treated 1 hr post viral infection measured after 24 to 36 hrs relative to control; assay type: cell-based; settings: rhinovirus A39; method in brief: as §2
[7] = Selectivity index, ratio of CC50 for human HeLa cells to EC50 for Human rhinovirus serotype 39 infected in human HeLa cells; assay type: toxicity, cell-based; settings: read-out: Ratio CC50/EC50
Method in brief: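 Selectivity index computed as CC50 (MTT, uninfected HeLa) divided by EC50 (MTT, HRV39 CPE reduction in HeLa at MOI 1, 24−36 h at 33 °C).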

[8] = target: T1, VP1 capsid protein (Human rhinovirus sp.); test: Inhibition of Human rhinovirus serotype 39 capsid infected in human HeLa cells assessed as reduction in virus-induced cytopathic effect at 5 ug/ml treated 1 hr prior to viral infection measured 24 to 36 hrs post viral infection relative to control; assay type: cell-based; settings: rhinovirus A39; method in brief: as §2
[9] = target: T1, VP1 capsid protein (Human rhinovirus sp.); test: Inhibition of Human rhinovirus serotype 39 capsid infected in human HeLa cells assessed as reduction in virus-induced cytopathic effect at 5 ug/ml treated with virus inoculum measured after 24 to 36 hrs relative to control; assay type: cell-based; settings: rhinovirus A39; method in brief: as §2

SMILES	CC50 at 72 h [1]	EC50 [2]	EC50 [3]	inhibition [4]	inhibition [5]	inhibition [6]	selectivity ratio [7]	inhibition [8]	inhibition [9]
Cc1cc(CCCOc2c(C)cc(-c3noc(C(F)(F)F)n3)cc2C)on1 [PLECONARIL]	131 µM	0.3 µM	0.1 µM	–	–	–	–	–	–
C/C=C(/C)C(=O)OC/C(=C/C)C(=O)OC/C=C/c1ccc(OC)c(OC)c1	20.3 µM	> 20.3 µM	2.4 µM	50%	65%	78%	8.4	100%	90%
C=CC(O)C#CC#C/C=C/C(O)CCCCCCCCO (configuration not stated)	107 µM	> 107 µM	> 107 µM	–	–	–	–	–	–
CCOC(=O)c1ccc(OCCC2CCN(c3ccc(C)nn3)CC2)cc1	–	–	–	–	–	–	–	–	Active
C/C=C(/C)C(=O)OC/C=C/c1ccc(OC)cc1	248 µM	> 248 µM	30.9 µM	–	–	–	8	–	–
COc1ccc(/C=C/CO)cc1OC	160 µM	> 160 µM	> 160 µM	–	–	–	–	–	–
C/C=C(/C)C(=O)OC/C(=C/C)C(=O)OC/C=C/c1ccc(OC)cc1	36.3 µM	> 36.3 µM	> 36.3 µM	–	–	–	–	–	–
CC(C)CC(=O)OC/C=C/c1ccccc1	142 µM	> 142 µM	> 142 µM	–	–	–	–	–	–
C/C=C(/C)C(=O)OC/C=C/c1ccc(OC)c(OC)c1	453 µM	> 453 µM	> 453 µM	–	–	–	–	–	–
C=C[C@H](O)C#CC#CC/C=C\CCCCCCCCO	14.6 µM	> 14.6 µM	1.8 µM	–	–	–	8.1	–	–
COc1ccc(/C=C/CO)cc1	189 µM	> 189 µM	> 189 µM	–	–	–	–	–	–
CC(C)[C@@H]1CCC(C=O)=C[C@H]1O	47.6 µM	> 47.6 µM	> 47.6 µM	–	–	–	–	–	–

From ChEMBL document CHEMBL4130511, “Phenylpropenoids from Bupleurum fruticosum as Anti-Human Rhinovirus Species A Selective Capsid Binders” (J Nat Prod, 2017)
